Env fusion inh: inhibitors of HIV Env-mediated cell fusion. 360,000 compounds, 1.1% hits. inhibition, % at 12.3 µM. HeLa-JRFL Env/CEM21 cell fusion, luciferase;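 active = mean replicate inhibition score of at least 50 and every replicate individually at or above 50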
FN deposit inh: fibronectin deposition inhibition | AH1F fibroblasts, Alexa488-fibronectin deposition fluorescence, overnight | inhibition, % at 12.6 µM | 350,000 compounds, 0.086% hits | AID 743247;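 active = mean inhibition across replicates of 30% or more, regardless of how many single replicates reach that level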
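material = AH1F fibroblast monolayer depositing Alexa488-labelled fibronectin into matrix | amount = 10000 AH1F cells/well | buffer or medium = DMEM plus 2% serum, read in PBS | incubation = 1 h cell adhesion before compound, then overnight fibronectin incubation | detection = fluorescence at 485 nm excitation, 525 nm emission | evaluation = percent inhibition as loss of matrix-bound fibronectin fluorescence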
GSIS activator: primary screen for activators of insulin secretion dependent on glucose, INS-1E cells, GLuc reporter luminescence | 370,000 compounds, 0.61% hits | INS-1E GLuc reporter insulin secretion, 2-3 h | activation, % at 16.6 µM | AID 743287;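 active = lowest replicate activation of at least 40%, so every replicate reaches that level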
PDI turbidity: blocks human protein disulfide isomerase activity | P07237 | PDI insulin aggregation turbidity, A650, 90 min | inhibition, % at 10 µM | 350,000 compounds, 0.052% hits | AID 588391;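 active = mean inhibition across replicates of 30% or more, whatever share of single replicates reach that level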
ERp5 inh: inhibitors of human ERp5. ERp5 insulin aggregation, absorbance 650 nm, 90 min. inhibition, % at 9.99 µM. 350,000 compounds, 0.05% hits. AID 651711;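 active = mean replicate inhibition above about 25%, with every replicate also reaching it, limit read from the data, passing the limit was not always enough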
Target sequence (Q15084 whole entry, looked up): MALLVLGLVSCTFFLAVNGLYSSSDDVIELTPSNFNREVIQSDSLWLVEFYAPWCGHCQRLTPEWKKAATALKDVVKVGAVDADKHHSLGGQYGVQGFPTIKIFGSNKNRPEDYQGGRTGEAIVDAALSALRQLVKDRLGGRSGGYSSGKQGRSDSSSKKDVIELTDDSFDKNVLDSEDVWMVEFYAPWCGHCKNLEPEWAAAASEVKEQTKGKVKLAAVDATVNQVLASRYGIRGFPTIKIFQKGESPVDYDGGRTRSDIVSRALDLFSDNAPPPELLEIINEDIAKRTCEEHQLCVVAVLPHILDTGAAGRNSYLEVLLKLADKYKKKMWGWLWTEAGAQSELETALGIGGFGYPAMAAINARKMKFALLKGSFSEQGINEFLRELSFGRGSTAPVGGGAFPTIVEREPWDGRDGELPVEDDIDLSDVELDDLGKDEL
Hits are given with their value; – = inactive; ? = inconclusive; · = no result shown; [ ] = dose if it differs, or a comment. An excerpt weighted towards active compounds, which were near 1.4% of everything screened.

SMILES | Env fusion inh | FN deposit inh | GSIS activator | PDI turbidity | ERp5 inh
CN(C)C(=O)C[C@H]1C=C[C@H](NS(=O)(=O)c2ccccc2)[C@H](CO)O1 | – | – | – | · | –
C[C@H](CO)N1C[C@H](C)[C@H](CN(C)Cc2ccc(Cl)c(Cl)c2)OCCCC[C@H](C)Oc2ccc(NS(=O)(=O)c3ccc(F)cc3)cc2C1=O | 88.5[16.7 µM] | – | – | · | –
CC1(C)C(=O)OC(c2cccn2-c2ccc([N+](=O)[O-])cc2)C(C)(C)C1=O (stereo not given) | – | – | – | – | ·
CC(=O)Nc1cccc(/C(C)=N/NC(=S)NC(C)C)c1 | – | – | – | – | –
COCC(=O)N(C)C[C@H]1Oc2cc(C#Cc3ccccc3)ccc2S(=O)(=O)N([C@H](C)CO)C[C@H]1C | – | – | – | · | –
CN(C(=O)c1ccc(C#N)cc1)c1nnc(-c2cnccn2)s1 | – | – | 46.3 | – | –
CCCNC(=O)N1CC2(CN(C(=O)c3cccnc3)C2)c2c([nH]c3cc(OC)ccc23)[C@H]1CO | · | · | – | · | ·
O=[N+]([O-])c1cccc(NC(=S)Nc2nc(-c3ccccc3Cl)cs2)c1 | 97.0 | · | – | – | –
CN(C)c1cncc(C(=O)O)c1 | – | – | 63.2 | – | –
COc1ccc(-n2sc3ccccc3c2=O)cc1 | – | – | 87 | – | –
Cc1cc2oc(=O)cc(CN3CCOCC3)c2c(C)c1Cl | – | – | 41.3 | – | –
N#C[C@@H]1[C@H](c2ccccc2)[C@H](CO)N1C(=O)c1ccc2c(c1)OCO2 | · | – | – | · | –
O=C(Nc1ccc(F)cc1)NC1CCN(Cc2nnnn2Cc2ccco2)CC1 | 61 | · | · | – | ·
Cc1cc(=O)[nH]c(SCC(=O)c2ccccc2)c1C#N | · | · | 42.5 | – | ·
CCN(C[C@H]1[C@@H](c2ccccc2)[C@H](CO)N1C(=O)COC)S(C)(=O)=O | · | – | – | · | –
O=C(C[C@H]1CC[C@H]2[C@@H](COC[C@H](O)CN2Cc2cccc(C(F)(F)F)c2)O1)NCCc1ccncc1 | – | – | – | · | ·
O=C(O)c1ccc(CSc2nnnn2-c2ccc(F)cc2)cc1 | ? | – | – | – | –
CCCCCCCCN1C(=O)[C@@H](CC(=O)NCc2ccc(OC)c(OC)c2)C[C@@]2(C(=O)OC)C1=C[C@H](C(C)(C)C)O[C@@H]2C | 69.9 | – | · | · | –
Cc1ccc(-c2ccc3c(c2)O[C@H](CN(C)C(=O)C2CC2)[C@@H](C)CN([C@@H](C)CO)S3(=O)=O)cc1 | – | – | – | · | –
Cc1ccccc1Cc1c(C)nc2c(C(=O)N3CCN(Cc4ccc5c(c4)OCO5)CC3)cnn2c1C | 60.5 | · | · | – | ·
CCC(=O)N1CC2(C1)CN(Cc1ccc3c(c1)OCO3)[C@@H](CO)c1c2c2ccc(OC)cc2n1C | · | · | – | · | –
CS(=O)(=O)c1ccc2nc(NC(=O)Nc3cccc(Cl)c3)sc2c1 | · | · | – | – | ?
COc1ccccc1CNC(=O)c1ccc2nc3[nH]c4ccccc4c3nc2c1 | · | – | – | – | –
C[C@@H]1CN([C@@H](C)CO)C(=O)Cc2cc(NC(=O)Cc3ccccc3)ccc2O[C@@H]1CN(C)S(=O)(=O)c1ccccc1 | – | · | – | · | –
CCOC(=O)C1=C(COC(=O)/C=C/c2ccc(OCC)c(OC)c2)NC(=O)NC1C (stereo not given) | – | – | 90 | – | –
SMILES | Env fusion inh | FN deposit inh | GSIS activator | PDI turbidity | ERp5 inh
CC(C)c1ccccc1-n1c(SCC(=O)N2CCc3ccccc3C2)nc2ccccc2c1=O | 60 | – | – | – | –
Cc1nc(NC(=O)c2cccc(-c3cc4ccccc4oc3=O)c2)ccc1Br | – | – | 73 | – | ·
CC(C)CCN1C(=O)CSCC1(C)C(=O)NC(C)C (stereo not given) | – | – | 43 | · | –
CN(CC(=O)NCCc1ccc(S(N)(=O)=O)cc1)CC(=O)Nc1ccc(Cl)c(C(F)(F)F)c1 | 93.5 | – | – | – | –
CCOc1cc(/C=C/C(=O)Nc2ccc(C(=O)NCCN(CC)CC)cc2)ccc1OCC(C)C | – | – | 68.1 | – | –
COc1cc2ccccc2cc1C(=O)Nc1ccc2oc(=O)ccc2c1 | – | – | 155.6 | – | –
COc1c(F)c(F)c(C(=O)Nc2ccc(N3CCN(Cc4ccccc4)CC3)cc2)c(F)c1F | 64.6 | · | · | – | ·
COC(=O)[C@]1(Cc2ccccc2)N[C@H](CN(C)C(=O)NC(C)C)[C@@H]2C(=O)N(C)C(=O)[C@@H]21 | – | – | – | – | –
CO[C@@H]1CN(C)C(=O)c2ccc(NC(=O)c3ccc(-c4ccccc4)cc3)cc2OC[C@@H](C)NC[C@H]1C | · | 39.7 | – | · | –
O=C(O)C[C@H]1C[C@@H]2c3cc(NC(=O)c4ccc5c(c4)OCO5)ccc3O[C@@H]2[C@@H](CO)O1 | – | – | – | · | –
Cc1cc(C(=O)OCC(=O)NCc2ccccc2)c2ccccc2n1 | – | – | 67.0 | – | –
CO[C@@H]1CN(C)C(=O)c2ccc(NS(=O)(=O)c3ccc(Oc4ccccc4)cc3)cc2OC[C@@H](C)NC[C@@H]1C | 55.9[16.7 µM] | – | – | · | ·
N#Cc1ccc(Oc2ccc(-c3cnc4ccccc4n3)cc2)cc1C#N | – | – | – | – | ·
O=C(O)C[C@@H]1CC[C@@H](NC(=O)c2ccncc2)[C@H](CO)O1 | 63[16.7 µM] | – | – | · | –
CNC[C@H]1Oc2c(NC(=O)C3CCOCC3)cccc2C(=O)N([C@@H](C)CO)C[C@@H]1C | – | – | – | · | –
C[C@H]1CN([C@@H](C)CO)C(=O)c2cccc(NC(=O)Nc3cccc4ccccc34)c2O[C@@H]1CN(C)S(=O)(=O)c1cn(C)cn1 | · | – | – | · | –
Cc1ccc(S(=O)(=O)NCc2ccncc2)c(C)c1C | 55.1 | – | – | – | –
O=C(Nc1ccc(Cl)cn1)C1CCCN1S(=O)(=O)c1ccc(Cl)cc1 (stereo not given) | · | · | – | – | ·
O=c1c2cc(N3CCOCC3)ccc2[nH]c(=S)n1Cc1ccc(Cl)cc1 | – | 41.1 | · | – | ·
Cc1ccc(S(=O)(=O)Nc2cccnc2)cc1 | – | – | – | – | ·
C[C@H](CO)N1C[C@H](C)[C@H](CN(C)S(=O)(=O)c2ccc(F)cc2)Oc2ccc(NC(=O)Nc3cccc4ccccc34)cc2CC1=O | 83.0[16.7 µM] | · | – | · | –
Cc1ccc(S(=O)(=O)N(C)C[C@@H]2Oc3ccc(NS(=O)(=O)c4ccccc4)cc3CC(=O)N([C@H](C)CO)C[C@@H]2C)cc1 | 100.1[16.7 µM] | · | – | · | –
COc1ccc(N2CCN(c3ccc(NC(=O)C4CCCCC4)cc3C#N)CC2)cc1 | · | · | 51 | – | ·
C[C@H](CO)N1C[C@H](C)[C@@H](CN(C)C(=O)Nc2ccc(F)cc2)OCc2ccccc2-c2c(n(C)c3ccccc23)C1=O | 57.7[16.7 µM] | – | – | · | –
O=C(NCc1ccccc1)c1cccc(COc2ccc3c(c2)CCC3)c1 | – | – | – | – | ·
O=C(c1ccco1)N1CCN(C2CN(Cc3ccccc3)S(=O)(=O)C2)CC1 (stereo not given) | – | · | 47 | · | –
